One may read the GI50 as the concentration that inhibits growth by half. In general, Kd refers to the equilibrium constant for the complex coming apart.

One assay deals with A549. In words: Antiproliferative activity against human A549 cells assessed as cell growth inhibition incubated for 72 hrs by resazurin dye based analysis. The class given is functional. The procedure, abridged: (§1)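 Cells seeded at 2000/well, treated 24 h later with compounds in a 6-point 2-fold dose series, duplicate wells, two independent experiments. After 72 h, resazurin was added at 44 µM final for 3 h at 37 °C and fluorescence was read at 590 nm. Viability was normalized to 1 µM bortezomib (positive) and 0.5% DMSO (negative) controls. GI50 is the mean ± SEM of dose-response curves.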
In general terms: The colour change of resazurin is a common sign of viable cells or microbes.

The next assay has as its system RS4-11. In words: Antiproliferative activity against human RS4-11 cells assessed as cell growth inhibition incubated for 72 hrs by resazurin dye based analysis. The class given is functional. An outline of the steps:
as §1

The subject of another assay is HD-MB03. In words: Antiproliferative activity against human HD-MB03 cells assessed as cell growth inhibition incubated for 72 hrs by resazurin dye based analysis. The class given is functional. The procedure, abridged:
as §1

Assay [1] deals with T1, BAG family molecular chaperone regulator 3 (Homo sapiens, UniProt O95817). Kind of assay: Binding affinity to CM4 sensorchip immobilized C-terminal His tagged human BAG3 transfected in HEK293T cells at 50 uM by SPR analysis. The procedure, abridged: (§2)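 SPR screen on BAG3-His amine-coupled to a CM4 chip at 60 µg/mL in pH 2.8 acetate. Compound at 50 µM in PBS with 5% DMSO and 0.05% P20 was injected for 90 s at 30 µL/min, then washed. Chip regenerated with 10 mM glycine pH 3. Bound RU read at equilibrium against a void flow cell; 3–10 repeats, mean ± SEM.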
T1 sequence (O95817 whole entry): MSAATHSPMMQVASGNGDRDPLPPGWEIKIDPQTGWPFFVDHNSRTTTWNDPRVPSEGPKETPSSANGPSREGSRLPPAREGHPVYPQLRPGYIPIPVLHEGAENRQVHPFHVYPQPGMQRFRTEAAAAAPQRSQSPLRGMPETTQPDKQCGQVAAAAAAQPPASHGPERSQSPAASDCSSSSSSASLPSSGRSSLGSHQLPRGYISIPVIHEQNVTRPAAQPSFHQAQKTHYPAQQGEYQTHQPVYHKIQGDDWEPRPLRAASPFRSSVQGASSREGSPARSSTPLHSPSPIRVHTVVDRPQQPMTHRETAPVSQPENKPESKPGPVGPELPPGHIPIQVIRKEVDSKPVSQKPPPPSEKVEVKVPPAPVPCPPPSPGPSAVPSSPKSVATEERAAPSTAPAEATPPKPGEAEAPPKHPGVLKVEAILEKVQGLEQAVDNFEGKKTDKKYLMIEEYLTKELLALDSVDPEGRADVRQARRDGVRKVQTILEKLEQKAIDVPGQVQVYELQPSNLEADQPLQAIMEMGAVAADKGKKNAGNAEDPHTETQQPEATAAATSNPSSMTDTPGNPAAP

Assay [2] concerns the target T1, BAG family molecular chaperone regulator 3. In words: Binding affinity to CM4 sensorchip immobilized glycosylated C-terminal His tagged human BAG3 transfected in HEK293T cells assessed as dissociation constant by SPR analysis. The procedure, abridged:
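SPR single-cycle kinetics on CM4-immobilized HEK-293T-expressed BAG3-His. Increasing compound concentrations in PBS with 5% DMSO and 0.05% P20 were injected at 30 µL/min without regeneration between injections, with blank subtraction. Kd from steady-state analysis, reported as mean ± SEM and compared by Student t-test.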
(Surface plasmon resonance follows binding to a sensor surface in real time, without labels.)

Assay [3] has the same target. Kind of assay: Binding affinity to CM4 sensorchip immobilized C-terminal His tagged human BAG3 transfected in HEK293T cells assessed as binding capacity at 50 uM by SPR analysis. An outline of the steps: as §2

The source made the active and inactive calls. The calls are words filed in the database; no cut-off is given here.

Take `CCOC(=O)CN1C(=O)S/C(=C\c2ccc(O)cc2)C1=O`: the GI50 in the assay on A549 is over 100 µM; in the assay with RS4-11, over 100 µM; with HD-MB03, 29.5 µM. Further, the result in assay [1] was inactive.
For the compound `CCOC(=O)CN1C(=O)S/C(=C\c2ccc(F)cc2)C1=O`, the GI50 in the assay with A549 is over 100 µM; with RS4-11, over 100 µM; in the assay with HD-MB03, 34.7 µM. Also, the result in assay [1] was inactive.
`CCOC(=O)CN1C(=O)SC(Cc2ccc(O)c(O)c2)C1=O` (centres undefined): the figures for the GI50 with A549, in the assay on RS4-11 and with HD-MB03 were over 100 µM, 27.6 µM and 49 µM, respectively. For the same compound, the result in assay [1] was inactive.
Regarding `O=C(CN1C(=O)S/C(=C\c2ccc(O)c(O)c2)C1=O)N1CCOCC1`, the Kd in assay [2] is 152 µM. Moreover, the GI50 in the assay on A549 was 49.4 µM; with RS4-11, 24.8 µM; in the assay with HD-MB03 it was 33.1 µM. Also, in assay [3], the Activity was over 5 RU.
Take `CCOC(=O)Cc1csc(Oc2ccc(O)cc2)n1`: the GI50 in the assay with A549, with RS4-11 and in the assay on HD-MB03 was over 100 µM in each case. Besides, the Activity in assay [3] is under 5 RU.
With `CCOC(=O)CN1C(=O)S/C(=C\c2ccc(OC)c(OC)c2)C1=O`, the GI50 in the assay on A549 was over 100 µM; in the assay on RS4-11, over 100 µM; in the assay with HD-MB03, 45 µM. In assay [1], the result was inactive.
As for `CCOC(=O)CN1C(=O)S/C(=C\c2ccc(Cl)c(Cl)c2)C1=O`, the GI50 in the assay with A549, with RS4-11 and in the assay on HD-MB03 was over 100 µM in each case. Besides, in assay [1], the result was inactive.
For `CCOC(=O)CN1C(=O)S/C(=C\c2ccc(OC)nc2)C1=O`, the GI50 is over 100 µM in the assay with A549, over 100 µM with RS4-11 and 41.1 µM in the assay on HD-MB03. Moreover, the outcome in assay [1] was inactive.
`CCOC(=O)CN1C(=O)S/C(=C\c2ccc3c(c2)OCCO3)C1=O`: the GI50 with A549, in the assay with RS4-11 and in the assay on HD-MB03 was over 100 µM throughout. The outcome in assay [1] was inactive.
As for `CCOC(=O)C(C)N1C(=O)/C(=C/c2ccc(O)c(O)c2)N(C)C1=O` (centres undefined), the GI50 in the assay on A549 worked out at 52.6 µM; in the assay with RS4-11, 17.8 µM; with HD-MB03 it was 53.3 µM. For the same compound, the outcome in assay [1] was inactive.
Turning to `CCOC(=O)CN1C(=O)S/C(=C\c2ccc(O)c(F)c2)C1=O`, the GI50 with A549 was over 100 µM; in the assay with RS4-11, over 100 µM; in the assay with HD-MB03, 58.3 µM. In assay [1], the result was inactive.
Consider `CS(=O)(=O)Nc1ccc(/C=C2\SC(=O)N(CC(=O)N3CCOCC3)C2=O)cc1`, for which the GI50 was 47.7 µM with A549, 12.4 µM in the assay on RS4-11 and 47.4 µM in the assay on HD-MB03. Besides, the result in assay [1] was inactive.
Consider `O=C(O)CN1C(=O)S/C(=C\c2ccc(O)c(O)c2)C1=O`, for which the GI50 in the assay on A549, in the assay on RS4-11 and with HD-MB03 was over 100 µM throughout. Besides, the result in assay [1] was inactive.
For the compound `O=C1OCCC1N1C(=O)S/C(=C\c2ccc(O)c(O)c2)C1=O` (centres undefined), the GI50 in the assay with A549 is 50.2 µM; with RS4-11, 18.1 µM; in the assay on HD-MB03, 20.7 µM. For the same compound, the Activity in assay [3] was under 5 RU.
Take `CCOC(=O)CN1C(=O)S/C(=C(/C)c2ccc(O)c(O)c2)C1=O`: the GI50 was determined as 44.2 µM in the assay on A549, 7.25 µM with RS4-11 and 6.4 µM with HD-MB03. Also, in assay [1], the outcome was inactive.
Taken in the same sequence, the figures for `CN(C)C(=O)CN1C(=O)S/C(=C\c2ccc(O)c(O)c2)C1=O` were 48.3 µM, 25.6 µM, 36.4 µM and “inactive”.
For `CCOC(=O)CN1C(=O)S/C(=C\c2cccc(O)c2)C1=O`, the GI50 with A549 was over 100 µM; in the assay on RS4-11 it was 55 µM; in the assay on HD-MB03 it was 40.7 µM. Besides, the result in assay [1] was inactive.
For the compound `O=C(CN1C(=O)S/C(=C\c2cc(Cl)c(O)c(Cl)c2)C1=O)N1CCOCC1`, the concentration for 50% growth inhibition (GI50) in the assay on A549, with RS4-11 and in the assay with HD-MB03 was over 100 µM in each case. Further, in assay [1], the result was inactive.
Regarding `CCOCCN1C(=O)S/C(=C\c2ccc(O)c(O)c2)C1=O`, the results for the GI50 in the assay with A549, in the assay with RS4-11 and with HD-MB03 were 34.3 µM, 6.1 µM and 17.8 µM, respectively. Besides, in assay [1], the result was inactive.
As to `O=C(CN1C(=O)S/C(=C\c2ccc(O)c(O)c2)C1=O)OCc1ccccc1`, the outcome in assay [1] was inactive.
In the case of `CCNC(=O)C(C)N1C(=O)S/C(=C\c2ccc(O)c(O)c2)C1=O` (racemic), the GI50 in the assay with A549 was found to be 70.9 µM; in the assay with RS4-11 it was 24.8 µM; in the assay with HD-MB03, 53.1 µM. Moreover, the outcome in assay [1] was inactive.
Taken in the same sequence, the figures for `CCOC(=O)C(C)N1C(=O)S/C(=C\c2ccc(O)nc2)C1=O` (racemic) were over 100 µM, over 100 µM, over 100 µM and “inactive”.
In the case of `CCOC(=O)C(C)N1C(=O)S/C(=C\c2ccc(Cl)c(O)c2)C1=O` (racemic), the GI50 in the assay on A549 is over 100 µM; in the assay with RS4-11, 60.6 µM; with HD-MB03, 5.26 µM. Further, the Activity in assay [3] is under 5 RU.
Take `CCOC(=O)C(CC)N1C(=O)S/C(=C\c2ccc(O)c(O)c2)C1=O` (racemic): the GI50 in the assay with A549 was 29.3 µM; in the assay with RS4-11, 5.13 µM; in the assay with HD-MB03 it was 11.7 µM. The Activity in assay [3] is over 5 RU.
In the case of `CC(C(=O)N1CCOCC1)N1C(=O)S/C(=C\c2ccc(N3CCCC3)cc2)C1=O` (racemic), the GI50 with A549 was 69 µM; with RS4-11, 5.2 µM; with HD-MB03, 7.4 µM. Moreover, the Activity in assay [3] was under 5 RU.
On to `CCOC(=O)C(C)N1C(=O)S/C(=C\c2cc(F)c(O)c(F)c2)C1=O` (racemic), for which the GI50 in the assay with A549, with RS4-11 and in the assay on HD-MB03 was over 100 µM each time. Further, in assay [1], the outcome was inactive.
On to `CCOC(=O)C(C)N1C(=O)S/C(=C\c2ccc3c(c2)NC(=O)CO3)C1=O` (racemic), for which the GI50 in the assay with A549 was over 100 µM; in the assay on RS4-11, 28.1 µM; in the assay with HD-MB03 it was 40.7 µM. Further, the outcome in assay [1] was inactive.
Regarding `CC(C(=O)N1CCC2(CC1)OCCO2)N1C(=O)S/C(=C\c2ccc(O)c(O)c2)C1=O` (racemic), the GI50 in the assay on A549 amounted to 44.1 µM; in the assay with RS4-11, 13.4 µM; in the assay on HD-MB03, 31.4 µM. Moreover, the Activity in assay [3] was under 5 RU.
In the case of `CCOC(=O)C(C)N1C(=O)S/C(=C\c2ccc(O)c(Cl)c2)C1=O` (racemic), the GI50 in the assay with A549 was found to be 49.4 µM; in the assay with RS4-11 it was 38.1 µM; with HD-MB03, 26.5 µM. Further, in assay [1], the result was inactive.
Regarding `CCOC(=O)C(C)N1C(=O)S/C(=C\c2ccc3cn[nH]c3c2)C1=O` (racemic), the GI50 came out at 57.5 µM in the assay on A549, 17.8 µM in the assay with RS4-11 and 26.3 µM with HD-MB03. Moreover, in assay [3], the Activity is under 5 RU.
Regarding `CC(C(=O)N1CC2(COC2)C1)N1C(=O)S/C(=C\c2ccc(O)c(O)c2)C1=O` (racemic), the GI50 with A549, in the assay on RS4-11 and with HD-MB03 was over 100 µM in each case. Besides, the result in assay [1] was inactive.
Take `CCOC(=O)C(C)N1C(=O)S/C(=C\c2ccc3[nH]ncc3c2)C1=O` (racemic): the GI50 was 68 µM in the assay on A549, 50.5 µM in the assay with RS4-11 and 28.3 µM with HD-MB03. Also, the Activity in assay [3] is under 5 RU.
Consider `CCOC(=O)C(C)N1C(=O)S/C(=C\c2ccc(F)c(O)c2)C1=O` (racemic), for which the GI50 in the assay on A549, in the assay on RS4-11 and in the assay with HD-MB03 was over 100 µM in each case. The result in assay [1] was inactive.
Take `CCOC(=O)C(C)N1C(=O)N/C(=C\c2ccc(O)c(O)c2)C1=O` (racemic): the GI50 in the assay on A549 was determined as 54.1 µM; in the assay with RS4-11 it was 11.9 µM; in the assay with HD-MB03, 16.9 µM. Also, the result in assay [1] was inactive.
With `CC(C(=O)N1CCOCC1)N1C(=O)S/C(=C\c2ccc(N3CCOCC3)cc2)C1=O` (racemic), the GI50 with A549, in the assay with RS4-11 and in the assay with HD-MB03 was over 100 µM throughout. Further, the Activity in assay [3] was under 5 RU.
`CC(C(=O)N1CCOCC1)N1C(=O)S/C(=C\c2ccc(O)c(O)c2)C1=O` (racemic): the values for the GI50 in the assay on A549, with RS4-11 and in the assay with HD-MB03 were 47.9 µM, 14.1 µM and 48.7 µM, respectively. Also, in assay [1], the outcome was inactive.
Consider `CCOC(=O)C(C)N1C(=O)S/C(=C\c2cc(Cl)c(O)c(Cl)c2)C1=O` (racemic), for which the GI50 was 72.5 µM in the assay on A549, 47.2 µM with RS4-11 and 45.6 µM in the assay on HD-MB03. In assay [3], the Activity was under 5 RU.
As for `CCOC(=O)C(C)N1C(=O)S/C(=C\c2ccc(NS(C)(=O)=O)cc2)C1=O` (racemic), the GI50 in the assay with A549 is over 100 µM; with RS4-11, 50.3 µM; in the assay on HD-MB03, 17.6 µM.
